# Shown are actives, neighbours in structure and some others; about 3.2% of the full set was active somewhere.
# rCAG binder = binders of r(CAG) RNA repeats, primary screen, biochemical, fluorescence; r(CAG) RNA repeat, TO-PRO-1 dye displacement fluorescence; inhibition, % at 3 µM; hit rate 1.3% among 370,000; AID 651821, 2012;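 active = inhibition above the plate cutoff, the mean of all test compounds on that plate plus 3 SD, cut at about 35% in these data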;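 note: higher means more dye released from RNA so lower well fluorescence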
# DAGLB inhibitor = DAGLB lipase inhibitors, primary screen, biochemical, fluorescence, HTS | Diacylglycerol lipase-beta (Homo sapiens), Q8NCG7 | hit rate 0.059% among 340,000 | inhibition, % at 5.17 µM | HEK293T DAGLB membrane lysate, EnzChek fluorogenic substrate; in the data active = inhibition above about 34%
# LEDGF integ inh = blockers of LEDGF/p75-dependent integrase strand transfer – biochemical, TR-FRET, high throughput, primary screen; TR-FRET IN-LEDGF/p75 DNA integration, Eu/Cy5; inhibition, % at 3.7 µM; hit rate 0.64% among 370,000; HIV-1 integrase (with human LEDGF/p75);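 active = inhibition above the screen-wide mean plus 3 SD, cut at about 13% in these data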;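 note: signal is the Cy5 over europium emission ratio at 671 and 618 nm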
# HTRA1 inhibitor = HTRA1 serine protease inhibitors, primary screen, biochemical, fluorescence polarization, HTS; recombinant HTRA1, FP-rhodamine activity-based probe; AID 504803, 2011; Q92743; hit rate 0.5% among 340,000; inhibition, % at 5.96 µM; in the data active = inhibition above about 36%
# PRMT1 inh = PRMT1 methyltransferase inhibitors, primary screen, biochemical, fluorescence polarization; recombinant PRMT1, activity-based probe fluorescence polarization; inhibition, % at 2.79 µM; hit rate 1.3% among 370,000;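 active = inhibition above about 21% made by adding two undisclosed values, limit read from the data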
# Target sequence (Q99873 whole entry, looked up): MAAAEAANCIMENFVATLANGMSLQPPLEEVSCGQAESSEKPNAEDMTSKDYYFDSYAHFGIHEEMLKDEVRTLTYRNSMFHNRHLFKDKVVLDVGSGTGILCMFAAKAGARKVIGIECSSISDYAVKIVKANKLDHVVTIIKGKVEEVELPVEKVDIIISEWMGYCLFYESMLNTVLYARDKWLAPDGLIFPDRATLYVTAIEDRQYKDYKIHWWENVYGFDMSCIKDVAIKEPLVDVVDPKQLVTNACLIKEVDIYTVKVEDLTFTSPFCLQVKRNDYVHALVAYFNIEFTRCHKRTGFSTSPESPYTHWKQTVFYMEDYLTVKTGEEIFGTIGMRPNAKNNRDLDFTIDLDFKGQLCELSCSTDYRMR
# mABHD4 FP = ABHD4 inhibitors, primary screen, biochemical, fluorescence polarization, mouse. purified mABHD4, FP-Rh probe fluorescence polarization. hit rate 0.54% among 370,000. (Lyso)-N-acylphosphatidylethanolamine lipase (Mus musculus), Q8VD66. AID 720543, 2013. inhibition, % at 8.92 µM;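 active = inhibition exceeding the mean over every tested compound plus 3 SD, cut at about 30% in these data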
#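 Assay system: mABHD4 protein; medium: HEPES pH 7.0, NaCl, Pluronic buffer; dosing: 8.92 µM, single dose; schedule: 45 min + 60 min at 25 °C; signal: FP readout, ex 525 nm / em 598 nm; read-out: normalized percent inhibition of probe labeling; repeats: single replicate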
# PRMT1 inh conf = PRMT1 methyltransferase inhibitors, confirmation, biochemical, fluorescence polarization, triplicate. shares compounds with PRMT1 inh. recombinant His-PRMT1, activity-based probe fluorescence polarization. inhibition, % at 2.79 µM. hit rate 42% among 3,300. AID 687036, 2013;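 active = mean inhibition across replicates above the hit cutoff derived for the earlier primary screen, cut at about 22% in these data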
# Numbers stand for hits; – = inactive; · = not tested or not shown.
SMILES,rCAG binder,DAGLB inhibitor,LEDGF integ inh,HTRA1 inhibitor,PRMT1 inh,mABHD4 FP,PRMT1 inh conf
O=C(COC(=O)CSc1ccc([N+](=O)[O-])cc1)NCCCc1ccccc1,–,–,–,–,41.9,–,–
c1ccc(OCCOc2cccc3cccnc23)cc1,–,–,–,–,–,–,·
Cc1nc2ccc(S(=O)(=O)NC(CC(C)C)C(=O)O)cc2s1 (configuration not stated),–,–,–,–,35,–,–
COc1cc(OC)c(C2CC(=O)N3CN(c4ccccc4)CSC3=C2C#N)cc1OC (configuration not stated),–,–,–,–,52,–,26
Cc1ccc2sc(C)[n+](CCC(C)S(=O)(=O)[O-])c2c1 (configuration not stated),–,–,–,–,57.2,–,30.9
Cc1nc(CNS(=O)(=O)c2cccs2)cs1,–,–,–,–,–,–,·
O=C1C=CC(=O)N1c1ccc(O)cc1,–,–,–,–,89.5,–,92.1
CS(=O)(=O)N1CCN(c2ccc([N+](=O)[O-])c(SCc3ccco3)c2)CC1,–,·,–,·,33.0,–,–
Cc1cc(Br)cn2c(Cc3cccc(Cl)c3)c(C3CCCCC3)nc12,–,·,–,·,–,–,·
CC(=O)N1CCN(c2nc(N)c(C#N)c(CC#N)c2C#N)CC1,–,–,–,–,28.7,–,–
O=C(SCc1c(O)c2ccccc2oc1=O)c1ccccc1,–,–,–,–,–,–,·
CC(C)Cn1c(N)c(C(=O)CSc2ncccn2)c(=O)n(C)c1=O,–,–,–,–,58.1,–,–
O=C(CSc1nc(O)c(Cc2ccccc2)c(=O)[nH]1)c1ccccc1,–,–,–,–,47.4,–,34.0
Cc1ccc(S(=O)(=O)N(C)Cc2ccc(C(=O)N/N=C3\CCCC(=O)C3)cc2)cc1,–,–,–,–,–,–,·
O=C(CCSc1ccc(Br)cc1)c1ccc(O)cc1,–,–,–,–,30.8,–,–
O=C(N/N=C/c1cccnc1)c1ccccc1NS(=O)(=O)c1cccs1,–,–,–,–,–,–,·
CCOC(=O)N1CCN(C(=O)C2CCN(S(=O)(=O)c3ccccc3)CC2)CC1,–,–,–,–,–,–,·
Cc1[nH]c(=S)c(C#N)c(-c2ccccc2)c1C(=O)Nc1ccccc1,–,–,–,–,35.6,–,–
CCc1ccccc1NC(=O)CSc1nnc([C@@H](N)Cc2ccccc2)o1,–,–,–,–,43,–,28
Cc1oc(=O)c(NC(=O)c2ccc(Cl)cc2)cc1C(=O)c1ccccc1,–,–,–,–,42.0,–,–
O=C1NCCCN1Cc1ccc(Cl)cc1,–,–,–,–,–,–,·
Cc1ccc(NC(=O)CCN2CCN(CCO)CC2)cc1Br,–,–,–,–,–,–,·
CC(=O)C[C@@H](O)CC(=O)[C@H]1OC(=O)[C@H](C)CCCCc2ccccc21,–,–,–,–,–,–,·
O=C1C=CC(=O)N1CCNc1ncc(C(F)(F)F)cc1Cl,–,–,–,–,92,–,90
COc1ccc(S(=O)(=O)NC(N)=NCCc2ccc(OC)c(OC)c2)cc1,–,·,–,·,–,–,·
SMILES,rCAG binder,DAGLB inhibitor,LEDGF integ inh,HTRA1 inhibitor,PRMT1 inh,mABHD4 FP,PRMT1 inh conf
Cc1ccc(-c2csc3nc(C)n(-n4cccc4)c(=O)c23)o1,–,–,–,–,26,–,–
COC(=O)C1=C(C)OC(N)=C(C#N)C1c1cccnc1 (configuration not stated),–,–,–,–,–,–,·
O=C(Nc1cccc(Cl)c1)c1ccc2ncsc2c1,–,–,–,–,31.9,–,–
Cc1ncoc1C(=O)Nc1ncc([N+](=O)[O-])s1,–,–,–,–,39.1,–,–
CC1C=CC=CC=CC=CC=CC=CC=CC(OC2OC(C)C(O)C(N)C2O)CC2OC(O)(CC(O)CC(O)C(O)CCC(O)CC(O)CC(=O)OC(C)C(C)C1O)CC(O)C2C(=O)O (configuration not stated),·,–,·,–,·,·,·
CCN(CC)c1ccc(/C=N/N(c2ccccc2)c2ccccc2)c(O)c1,–,–,–,–,–,–,·
Cc1cc(N)c(NC2=CC(=O)CC(C)(C)C2)cc1C,–,–,–,–,27.0,–,–
CCCCc1nn2c(N)c(/C=C3\C=Nc4ccccc43)c(=O)nc2s1,–,–,–,–,–,–,·
CCOC(=O)CC(=O)CSc1ncnc2c1nnn2-c1ccc(F)cc1,–,–,–,–,51.1,–,92.2
CCOC(=O)c1c(CN2CCCCC2)n(C)c2cc(Br)c(O)c(CN(C)C)c12,·,–,·,–,·,·,·
OCCN(CCO)c1nc(N2CCCCC2)c2nc(N(CCO)CCO)nc(N3CCCCC3)c2n1,–,–,–,–,57.4,–,74.5
CCCOc1ccc(-c2c(=O)n(O)c3ccccc3[n+]2[O-])cc1,–,–,–,–,32,–,–
NC(=S)N/N=C/c1ccc(-c2ccccc2)o1,–,–,–,–,–,–,·
CCN1C(=O)CC(SC2CC(=O)N(CC)C2=O)C1=O (configuration not stated),–,–,–,–,33,–,27
Cn1c(COc2ccc(Br)cc2)nnc1SC1CCc2ccccc2C1=O (configuration not stated),–,–,–,–,53.2,–,–
c1ccc2c(C3=NNC(=NC4CC4)SC3)c[nH]c2c1,–,–,–,–,37.9,–,–
CN1Cc2sc(NC(=S)NC(=O)c3ccccc3)c(C#N)c2CC1(C)C,–,·,–,·,70.9,–,–
CN1CCN(C(=O)c2sc(=S)n(-c3ccccc3)c2N)CC1,–,–,–,–,76,–,79
CC(C)(C)c1nc(SCC(=O)N2CC(=O)Nc3ccccc32)c2ccccc2n1,–,–,–,–,–,–,·
O=C1CC(c2ccc(O)cc2)Oc2cc(O)cc(O)c21 (configuration not stated),–,–,–,–,–,–,·
COc1cccc(C(=O)Nc2nnc(SCC(=O)Nc3ccc(NC(C)=O)cc3)s2)c1,–,–,–,–,–,–,·
COc1ccc(CN(Cc2ccc(C(=O)O)cc2)C(=S)Nc2ccc(C)cc2)cc1OC,–,–,–,–,–,–,·
NC(=O)/C(=C/c1ccco1)NC(=O)c1ccc(Br)o1,–,–,–,–,–,–,·
